# Test results as given in ChEMBL document CHEMBL3992493, “New approach of delivering cytotoxic drugs towards CAIX expressing cells: A concept of dual-target drugs” (Eur J Med Chem, 2017).
# The source made the active and inactive calls. The rule behind the calls is not given here.
# Legend:
# MDCK [1] = assay: Cytotoxicity against carbonic anhydrase 9 knockdown MDCK cells assessed as reduction in cell viability at 500 nM pretreated for 1 hr followed by 2 Gy irradiation under normoxic condition by Alamar blue assay; assay type: cell-based, Canis lupus familiaris; settings: dog, 0.5 µM
# How it was run: (§1)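 ATR inhibitor plus radiation: MDCK CAIX+/CAIX− cells were preconditioned 24 h under normoxia (21% O2) or anoxia (≤0.02% O2). Compound in 0.5% DMSO was added 1 h before X-irradiation, 2 Gy normoxic or 4 Gy anoxic. Total compound exposure was 72 h, then washout and 72 h normoxic regrowth. Readout was 2 h alamarBlue conversion, as relative viability.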
# MDCK [2] = assay: Cytotoxicity against carbonic anhydrase 9 knockdown MDCK cells assessed as reduction in cell viability at 500 nM pretreated for 1 hr followed by 4 Gy irradiation under anoxic condition by Alamar blue assay; assay type: cell-based, Canis lupus familiaris; settings: dog, 0.5 µM
# How it was run: (§2)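 MDCK cells with or without CAIX, pre-exposed 24 h to anoxia (≤0.02% O2, 5% CO2, balance N2) in pre-equilibrated DMEM. ATR inhibitors in 0.5% DMSO added 1 h before 4 Gy X-irradiation. Exposure 72 h total, medium replaced, then 72 h normoxic regrowth. Viability by 2 h alamarBlue in normoxia.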
# MDCK [3] = assay: Cytotoxicity against MDCK cells expressing carbonic anhydrase 9 assessed as reduction in cell viability at 500 nM pretreated for 1 hr followed by 2 Gy irradiation under normoxic condition by Alamar blue assay; assay type: functional, cell-based; settings: Canis lupus familiaris
# How it was run: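 MDCK CAIX+ cells (human CAIX transfected) under normoxia (21% O2, 5% CO2). ATR inhibitors in 0.5% DMSO added 1 h before X-irradiation with 2 Gy. Exposure 72 h total, medium replaced, then 72 h further growth. Viability by 2 h alamarBlue conversion in normoxia.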
# Carbonic anhydrase 12 = Carbonic anhydrase 12 (Homo sapiens, UniProt O43570); assay: Binding affinity to recombinant human carbonic anhydrase 12 after 15 mins by stopped-flow CO2 hydration assay
# Chain of Carbonic anhydrase 12 (O43570 whole entry): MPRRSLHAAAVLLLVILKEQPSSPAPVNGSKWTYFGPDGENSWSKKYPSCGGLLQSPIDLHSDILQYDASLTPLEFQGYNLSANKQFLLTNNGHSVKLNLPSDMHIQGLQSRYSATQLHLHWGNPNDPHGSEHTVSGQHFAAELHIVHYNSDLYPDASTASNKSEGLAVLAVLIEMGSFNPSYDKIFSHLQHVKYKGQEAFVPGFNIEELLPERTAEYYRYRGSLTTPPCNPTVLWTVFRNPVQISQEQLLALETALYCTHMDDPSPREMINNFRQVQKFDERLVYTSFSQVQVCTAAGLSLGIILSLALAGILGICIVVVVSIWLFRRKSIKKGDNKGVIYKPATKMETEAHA
# MDCK [4] = assay: Cytotoxicity against carbonic anhydrase 9 knockdown MDCK cells assessed as reduction in cell viability at 500 nM pretreated for 72 hrs followed by 72 hrs incubation under normoxic condition by Alamar blue assay; assay type: cell-based, Canis lupus familiaris; settings: dog, 0.5 µM
# How it was run: (§3)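 MDCK cells transfected with human CAIX or scrambled vector, normoxia (21% O2, 5% CO2). ATR inhibitors in 0.5% DMSO for 72 h, medium replaced, cells grown a further 72 h. Viability from 2 h alamarBlue conversion in normoxia.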
# Carbonic anhydrase 9 = Carbonic anhydrase 9 (Homo sapiens, UniProt Q16790); assay: Binding affinity to recombinant human carbonic anhydrase 9 after 15 mins by stopped-flow CO2 hydration assay
# Carbonic anhydrase 2 = Carbonic anhydrase 2 (Homo sapiens, UniProt P00918); assay: Binding affinity to recombinant human carbonic anhydrase 2 after 15 mins by stopped-flow CO2 hydration assay
# MDCK [5] = assay: Cytotoxicity against carbonic anhydrase 9 knockdown MDCK cells assessed as reduction in cell viability at 500 nM after 72 hrs under anoxic condition by Alamar blue assay; assay type: cell-based, Canis lupus familiaris; settings: dog, 0.5 µM
# How it was run: (§4)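 MDCK CAIX+ or CAIX− cells, 24 h anoxic preincubation (≤0.02% O2, 5% CO2) in pre-equilibrated DMEM. ATR inhibitors (0.5% DMSO) applied for 72 h without irradiation, then washed off, and 72 h normoxic regrowth. Readout by 2 h alamarBlue conversion under normoxia.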
# MDCK [6] = assay: Cytotoxicity against MDCK cells expressing carbonic anhydrase 9 assessed as reduction in cell viability at 500 nM after 72 hrs under anoxic condition by Alamar blue assay; assay type: functional, cell-based; settings: Canis lupus familiaris; how it was run: as §4
# Carbonic anhydrase 1 = Carbonic anhydrase 1 (Homo sapiens, UniProt P00915); assay: Binding affinity to recombinant human carbonic anhydrase 1 after 15 mins by stopped-flow CO2 hydration assay
# Chain of Carbonic anhydrase 1 (P00915 whole entry): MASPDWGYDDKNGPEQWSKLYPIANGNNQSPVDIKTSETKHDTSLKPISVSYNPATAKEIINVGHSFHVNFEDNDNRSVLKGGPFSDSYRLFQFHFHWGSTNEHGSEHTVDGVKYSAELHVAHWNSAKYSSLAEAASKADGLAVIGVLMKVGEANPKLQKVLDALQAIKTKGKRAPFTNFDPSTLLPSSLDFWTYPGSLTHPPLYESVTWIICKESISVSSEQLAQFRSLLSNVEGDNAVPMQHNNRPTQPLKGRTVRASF
# MDCK [7] = assay: Cytotoxicity against MDCK cells expressing carbonic anhydrase 9 assessed as reduction in cell viability at 500 nM pretreated for 1 hr followed by 4 Gy irradiation under anoxic condition by Alamar blue assay; assay type: functional, cell-based; settings: Canis lupus familiaris; how it was run: as §2
# MDCK [8] = assay: Cytotoxicity against MDCK cells expressing carbonic anhydrase 9 assessed as reduction in cell viability at 500 nM pretreated for 72 hrs followed by 72 hrs incubation under normoxic condition by Alamar blue assay; assay type: functional, cell-based; settings: Canis lupus familiaris; how it was run: as §3
# HCT-116 [9] = assay: Effect on mitochondrial respiration in human HCT116 cells expressing carbonic anhydrase 9 assessed as reduction in oxygen consumption rate at 2 mM […]; assay type: functional, cell-based
# HCT-116 [10] = assay: Effect on mitochondrial respiration in carbonic anhydrase 9 knockdown human HCT116 cells assessed as reduction in oxygen consumption rate at 2 mM […]; assay type: cell-based; settings: hct-116, 2000 µM
# MDCK [11] = assay: Cytotoxicity against MDCK cells expressing carbonic anhydrase 9 assessed as reduction in cell viability at 50 nM pretreated for 1 hr followed by 2 Gy irradiation under normoxic condition by Alamar blue assay; assay type: functional, cell-based; settings: Canis lupus familiaris; how it was run: as §1
# MDCK [12] = assay: Cytotoxicity against carbonic anhydrase 9 knockdown MDCK cells assessed as reduction in cell viability at 50 nM after 72 hrs under anoxic condition by Alamar blue assay; assay type: cell-based, Canis lupus familiaris; settings: dog, 0.05 µM
# How it was run: (§5)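 ATR inhibitor without irradiation: MDCK CAIX+ or scrambled-control CAIX− cells were preconditioned 24 h at ≤0.02% O2 (anoxia) or 21% O2. Compound was added in 0.5% DMSO for 72 h, then washed off. Cells regrew 72 h under normoxia, followed by 2 h alamarBlue conversion. Viability is relative to control.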
# MDCK [13] = assay: Cytotoxicity against MDCK cells expressing carbonic anhydrase 9 assessed as reduction in cell viability at 50 nM pretreated for 72 hrs followed by 72 hrs incubation under normoxic condition by Alamar blue assay; assay type: functional, cell-based; settings: Canis lupus familiaris; how it was run: as §5
# MDCK [14] = assay: Cytotoxicity against carbonic anhydrase 9 knockdown MDCK cells assessed as reduction in cell viability at 50 nM pretreated for 1 hr followed by 4 Gy irradiation under anoxic condition by Alamar blue assay; assay type: cell-based, Canis lupus familiaris; settings: dog, 0.05 µM; how it was run: as §1
# MDCK [15] = assay: Cytotoxicity against carbonic anhydrase 9 knockdown MDCK cells assessed as reduction in cell viability at 50 nM pretreated for 1 hr followed by 2 Gy irradiation under normoxic condition by Alamar blue assay; assay type: cell-based, Canis lupus familiaris; settings: dog, 0.05 µM; how it was run: as §1
# MDCK [16] = assay: Cytotoxicity against MDCK cells expressing carbonic anhydrase 9 assessed as reduction in cell viability at 50 nM after 72 hrs under anoxic condition by Alamar blue assay; assay type: functional, cell-based; settings: Canis lupus familiaris; how it was run: as §5
# MDCK [17] = assay: Cytotoxicity against carbonic anhydrase 9 knockdown MDCK cells assessed as reduction in cell viability at 50 nM pretreated for 72 hrs followed by 72 hrs incubation under normoxic condition by Alamar blue assay; assay type: cell-based, Canis lupus familiaris; settings: dog, 0.05 µM; how it was run: as §5
# MDCK [18] = assay: Cytotoxicity against MDCK cells expressing carbonic anhydrase 9 assessed as reduction in cell viability at 50 nM pretreated for 1 hr followed by 4 Gy irradiation under anoxic condition by Alamar blue assay; assay type: functional, cell-based; settings: Canis lupus familiaris; how it was run: as §1
# HCT-116 [19] = assay: Effect on mitochondrial respiration in carbonic anhydrase 9 knockdown human HCT116 cells assessed as reduction in oxygen consumption rate at 0.5 mM after 24 hrs under hypoxic condition […]; assay type: ADME, cell-based; settings: hct-116, 24 h, 500 µM
# How it was run: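 HCT116 cells with constitutive CAIX knockdown or scrambled control were seeded at 1.5×10^4 cells/well and kept 18 h at 0.2% O2. Medium was then switched to DMEM with 25 mM glucose, 4 mM glutamine and 1 mM pyruvate, 60 min before assay, in a CO2-free incubator at 37 °C. Seahorse XF96 oxygen consumption rate was read at baseline and after injection of drug or PBS vehicle. Values were normalized to BCA protein.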
# MDCK [20] = assay: Cytotoxicity against carbonic anhydrase 9 knockdown MDCK cells assessed as reduction in cell viability after 72 hrs under normoxic condition by Alamar blue assay; assay type: cell-based; settings: Canis lupus familiaris
# MDCK [21] = assay: Cytotoxicity against MDCK cells expressing carbonic anhydrase 9 assessed as surviving fraction incubated for 24 hrs measured after 7 days under hypoxic condition by methylene blue staining based clonogenic survival assay; assay type: functional, Canis lupus familiaris
# How it was run: (§6)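 Confluent, high-density MDCK CAIX+/CAIX− cells, to allow CAIX-dependent medium acidification. Drug or vehicle (0.5% DMSO) for 24 h under normoxia (21% O2) or hypoxia (0.2% O2). Cells then trypsinised and reseeded in triplicate at known numbers, grown 7 days. Colonies fixed and stained with 0.4% methylene blue in 70% ethanol. Surviving fraction normalised to vehicle. Three independent biological repeats.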
# MDCK [22] = assay: Cytotoxicity against MDCK cells expressing carbonic anhydrase 9 assessed as reduction in cell viability after 72 hrs under hypoxic condition by Alamar blue assay; assay type: functional, cell-based; settings: Canis lupus familiaris
# MDCK [23] = assay: Cytotoxicity against MDCK cells expressing carbonic anhydrase 9 assessed as reduction in cell viability after 72 hrs under normoxic condition by Alamar blue assay; assay type: functional, cell-based; settings: Canis lupus familiaris
# [24] = Cytotoxicity against carbonic anhydrase 9 knockdown MDCK cells assessed as surviving fraction incubated for 24 hrs measured after 7 days under normoxic condition by methylene blue staining based clonogenic survival assay; assay type: cell-based, Canis lupus familiaris; settings: dog, read-out: Survival; how it was run: as §6
# MDCK [25] = assay: Cytotoxicity against carbonic anhydrase 9 knockdown MDCK cells assessed as reduction in cell viability after 72 hrs under hypoxic condition by Alamar blue assay; assay type: cell-based; settings: Canis lupus familiaris
# MDCK [26] = assay: Cytotoxicity against carbonic anhydrase 9 knockdown MDCK cells assessed as reduction in cell viability incubated for 24 hrs measured after 7 days under normoxic condition by methylene blue staining based clonogenic survival assay; set-up: species or system Canis lupus familiaris; settings: dog
# How it was run: (§7)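 Clonogenic assay: confluent, high-density MDCK CAIX+/CAIX− cells were exposed to drug for 24 h at 0.2% or 21% O2. Cells were then trypsinized and reseeded in triplicate at known numbers. Colonies grew 7 days and were fixed/stained with 0.4% methylene blue in 70% ethanol. Surviving fraction was normalized to 0.5% DMSO vehicle; three independent biological repeats.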
# MDCK [27] = assay: Cytotoxicity against MDCK cells expressing carbonic anhydrase 9 assessed as reduction in cell viability incubated for 24 hrs measured after 7 days under hypoxic condition by methylene blue staining based clonogenic survival assay; assay type: functional; settings: Canis lupus familiaris; how it was run: as §7
# MDCK [28] = assay: Cytotoxicity against carbonic anhydrase 9 knockdown MDCK cells assessed as reduction in cell viability incubated for 24 hrs measured after 7 days under hypoxic condition by methylene blue staining based clonogenic survival assay; set-up: species or system Canis lupus familiaris; settings: dog; how it was run: as §7
# MDCK [29] = assay: Cytotoxicity against MDCK cells expressing carbonic anhydrase 9 assessed as reduction in cell viability incubated for 24 hrs measured after 7 days under normoxic condition by methylene blue staining based clonogenic survival assay; assay type: functional; settings: Canis lupus familiaris; how it was run: as §7
Structure (SMILES),Ki (Carbonic anhydrase 12) [µM],Ki (Carbonic anhydrase 9) [µM],Ki (Carbonic anhydrase 2) [µM],Ki (Carbonic anhydrase 1) [µM],IC50 (MDCK [20]) [µM],IC50 (MDCK [22]) [µM],IC50 (MDCK [23]) [µM],IC50 (MDCK [25]) [µM],also measured
CS(=O)(=O)c1ccc(-c2cnc(NS(N)(=O)=O)c(C(=O)Nc3ccccc3)n2)cc1,> 50,> 50,> 50,> 50,,,,,Activity (MDCK [1]): Non-Toxic; Activity (MDCK [2]): Non-Toxic; Activity (MDCK [3]): Active; Activity (MDCK [4]): Toxic; Activity (MDCK [5]): Toxic; Activity (MDCK [6]): Active; Activity (MDCK [7]): Active; Activity (MDCK [8]): Active
Cl.N=C(N)NC(=N)NCCc1ccc(S(N)(=O)=O)cc1,,0.0202,,,,,,,Activity (HCT-116 [9]): inactive; Activity (HCT-116 [10]): Non-Toxic
CNCc1ccc(-c2cc(-c3nc(-c4ccc(S(=O)(=O)C(C)C)cc4)cnc3N)on2)cc1 [BERZOSERTIB],> 50,> 50,> 50,> 50,,,,,Activity (MDCK [11]): Active; Activity (MDCK [12]): Toxic; Activity (MDCK [13]): Active; Activity (MDCK [14]): Non-Toxic; Activity (MDCK [15]): Non-Toxic; Activity (MDCK [16]): Active; Activity (MDCK [17]): Toxic; Activity (MDCK [18]): Active
[H]/N=C(/N)N/C(=N/[H])NCCc1ccccc1 [PHENFORMIN],> 50,> 50,> 50,> 50,,,,,Activity (HCT-116 [19]): Toxic
Cn1nnc2c(C(=O)NOS(N)(=O)=O)ncn2c1=O,> 50,> 50,> 50,> 50,719,> 1000,> 1000,1000,Survival (MDCK [21]): 26.1%; viability at 24 h [24]: 46.1%
Cn1nnc2c(C(N)=O)ncn2c1=O [TEMOZOLOMIDE],> 50,> 50,> 50,> 50,775,> 1000,> 1000,1000,Activity (MDCK [26]): Toxic; Activity (MDCK [27]): Active; Activity (MDCK [28]): Toxic; Activity (MDCK [29]): Active
